Experiments:
[1] = molecular target: PDGFRβ (Homo sapiens, UniProt P09619); test: Kinase activity screening; format: biochemical; conditions: FX-9 at 2.5 μM, ATP at Km (200 μM)
Method in brief: (§1)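 Radiometric substrate-phosphorylation screen covering a panel of 58 human kinases run by a contract service. […] Activity is given as a percentage of mean activity in positive control samples (100%). Values <30% were scored strong hits, 30–70% partial hits and >70% no hit.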

[2] = molecular target: Rsk1 (Homo sapiens, UniProt Q15418); test: Kinase activity screening; format: biochemical; conditions: FX-9 at 2.5 μM, ATP at Km (45 μM)
Method in brief: (§2)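 Radiometric kinase-panel screen of 58 human kinases, measuring substrate phosphorylation. […] Activity is given as % of the mean positive-control kinase activity (100%). Below 30% counts as a strong hit, 30–70% as a partial hit, and above 70% as no hit.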

[3] = molecular target: IRAK4 (Homo sapiens, UniProt Q9NWZ3); test: Kinase activity screening; format: biochemical; conditions: FX-9 at 2.5 μM, ATP at Km (200 μM)
Method in brief: as §1

[4] = molecular target: MSK2 (Homo sapiens, UniProt O75676); test: Kinase activity screening; format: biochemical; conditions: FX-9 at 2.5 μM, ATP at Km (45 μM)
Method in brief: as §1

[5] = system: B- and T-ALL cells; test: Proliferation, viable cell count by trypan blue exclusion; format: cell-based; conditions: Homo sapiens, read-out: IC50 values against B- and T-ALL cells
Method in brief: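 Human B-ALL (SEM, RS4;11) and T-ALL (Jurkat, CEM) lines were grown with 10% heat-inactivated FBS and penicillin/streptomycin at 37°C, 5% CO2. Cells took test compound at 0.1–5.0 μM (methods: 0.5–5.0 μM) or DMSO for up to 72 h. Viable cells were counted by trypan blue exclusion and expressed relative to control (100%). IC50 came from three separate experiments, each in triplicate.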

[6] = system: Jurkat cells; test: WST-1 metabolic activity assay; format: cell-based; conditions: Homo sapiens, 72 h, read-out: metabolic activity
Method in brief: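 Test compound came from a 10 mM DMSO stock. Cells were seeded at 5×10^4/well in triplicate with 5 or 10 μM final compound; controls got matched DMSO. After 72 h at 37°C, 5% CO2, WST-1 was added for a further 3 h. Absorbance was read at 450 nm (reference 620 nm), and metabolic activity given as % of DMSO control.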

[7] = molecular target: eEF-2K (Homo sapiens, UniProt O00418); test: Kinase activity screening; format: biochemical; conditions: FX-9 at 2.5 μM, ATP at Km (15 μM)
Method in brief: as §2

[8] = molecular target: ASK1 (Homo sapiens, UniProt Q99683); test: Kinase activity screening; format: biochemical; conditions: FX-9 at 2.5 μM, ATP at Km (200 μM)
Method in brief: as §1

[9] = molecular target: PI3 Kinase (p110b/p85a) (Homo sapiens, UniProt P42338); test: Kinase activity screening; format: biochemical; conditions: FX-9 at 2.5 μM, ATP at Km (200 μM)
Method in brief: as §1

[10] = system: p-p38; test: Western blot, SEM cells; format: cell-based, human; conditions: 2.5 μM or 5.0 μM, 48 h
Method in brief: (§3)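 SEM or RS4;11 cells took DMSO, 2.5 or 5.0 μM test compound for 48 h. Cells (1–5×10^6) were lysed in RIPA buffer with sonication, run on SDS gels, blotted to PVDF and imaged by near-infrared fluorescence. Bands were normalised to GAPDH, and the phospho/total protein ratio was set relative to DMSO control (=1).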

[11] = molecular target: CDK2/cyclinA (Homo sapiens, UniProt P24941); test: Kinase activity screening; format: biochemical; conditions: FX-9 at 2.5 μM, ATP at Km (45 μM)
Method in brief: as §1

[12] = molecular target: PKCθ (Homo sapiens, UniProt Q04759); test: Kinase activity screening; format: biochemical; conditions: FX-9 at 2.5 μM, ATP at Km (15 μM)
Method in brief: as §2

[13] = system: CEM cells; test: Cell morphology, May Grünwald Giemsa staining; format: cell-based, human; conditions: 2.5 μM, 48 h
[14] = molecular target: p70S6K (Homo sapiens, UniProt P23443); test: Kinase activity screening; format: biochemical; conditions: FX-9 at 2.5 μM, ATP at Km (15 μM)
Method in brief: as §2

[15] = molecular target: CK1γ1 (Homo sapiens, UniProt Q9HCP0); test: Kinase activity screening; format: biochemical; conditions: FX-9 at 2.5 μM, ATP at Km (15 μM)
Method in brief: as §1

[16] = system: cleaved caspase 3; test: Western blot, SEM cells; format: cell-based, human; conditions: 2.5 μM and 5.0 μM, 48 h
Method in brief: (§4)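 SEM and RS4;11 cells were exposed to 2.5 or 5.0 μM test compound, or DMSO, for 48 h. Lysates of 1–5×10^6 cells were made in RIPA buffer with sonication. Cleaved caspase 3 was detected by western blot on PVDF with near-infrared imaging, using GAPDH as loading control.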

[17] = molecular target: GSK3β (Homo sapiens, UniProt P49841); test: Kinase activity screening; format: biochemical; conditions: FX-9 at 2.5 μM, ATP at Km (15 μM)
Method in brief: as §1

[18] = molecular target: EGFR (Homo sapiens, UniProt P00533); test: Kinase activity screening; format: biochemical; conditions: FX-9 at 2.5 μM, ATP at Km (10 μM)
Method in brief: as §1

[19] = molecular target: c-RAF (Homo sapiens, UniProt P04049); test: Kinase activity screening; format: biochemical; conditions: FX-9 at 2.5 μM, ATP at Km (120 μM)
Method in brief: as §2

[20] = molecular target: JAK2 (Homo sapiens, UniProt O60674); test: Kinase activity screening; format: biochemical; conditions: FX-9 at 2.5 μM, ATP at Km (45 μM)
Method in brief: as §1

[21] = molecular target: MAPKAP-K2 (Homo sapiens, UniProt P49137); test: Kinase activity screening; format: biochemical; conditions: FX-9 at 2.5 μM, ATP at Km (90 μM)
Method in brief: as §1

[22] = molecular target: Mnk2 (Homo sapiens, UniProt Q9HBH9); test: Kinase activity screening; format: biochemical; conditions: FX-9 at 2.5 μM, ATP at Km (120 μM)
Method in brief: as §1

[23] = system: cleaved caspase 3; test: Western blot, RS4; format: cell-based, human; conditions: RS4;11, 2.5 μM and 5.0 μM, 48 h
Method in brief: as §4

[24] = molecular target: SRPK1 (Homo sapiens, UniProt Q96SB4); test: Kinase activity screening; format: biochemical; conditions: FX-9 at 2.5 μM, ATP at Km (10 μM)
Method in brief: as §2

[25] = molecular target: MLK1 (Homo sapiens, UniProt P80192); test: Kinase activity screening; format: biochemical; conditions: FX-9 at 2.5 μM, ATP at Km (45 μM)
Method in brief: as §1

[26] = molecular target: ROCK-I (Homo sapiens, UniProt Q13464); test: Kinase activity screening; format: biochemical; conditions: FX-9 at 2.5 μM, ATP at Km (70 μM)
Method in brief: as §2

[27] = molecular target: AMPKα1 (Homo sapiens, UniProt Q13131); test: Kinase activity screening; format: biochemical; conditions: FX-9 at 2.5 μM, ATP at Km (45 μM)
Method in brief: as §1

[28] = system: pERK; test: Western blot, RS4; format: cell-based, human; conditions: RS4;11, 2.5 μM or 5.0 μM, 48 h
Method in brief: as §3

[29] = molecular target: Rse (Homo sapiens, UniProt Q06418); test: Kinase activity screening; format: biochemical; conditions: FX-9 at 2.5 μM, ATP at Km (45 μM)
Method in brief: as §2

IRAK4, sequence (Q9NWZ3 whole entry): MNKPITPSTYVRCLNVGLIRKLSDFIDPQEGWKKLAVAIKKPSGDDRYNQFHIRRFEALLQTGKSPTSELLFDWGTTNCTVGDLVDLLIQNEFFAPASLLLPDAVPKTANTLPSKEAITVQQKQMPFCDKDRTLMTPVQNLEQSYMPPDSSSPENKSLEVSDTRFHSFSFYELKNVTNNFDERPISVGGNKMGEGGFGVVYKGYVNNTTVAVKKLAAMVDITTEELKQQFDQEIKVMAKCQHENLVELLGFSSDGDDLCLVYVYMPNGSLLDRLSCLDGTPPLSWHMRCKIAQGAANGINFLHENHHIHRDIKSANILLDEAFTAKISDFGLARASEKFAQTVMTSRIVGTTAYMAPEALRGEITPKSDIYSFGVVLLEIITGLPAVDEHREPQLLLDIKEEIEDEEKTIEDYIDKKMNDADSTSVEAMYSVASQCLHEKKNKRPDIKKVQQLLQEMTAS
ASK1, sequence (Q99683 whole entry): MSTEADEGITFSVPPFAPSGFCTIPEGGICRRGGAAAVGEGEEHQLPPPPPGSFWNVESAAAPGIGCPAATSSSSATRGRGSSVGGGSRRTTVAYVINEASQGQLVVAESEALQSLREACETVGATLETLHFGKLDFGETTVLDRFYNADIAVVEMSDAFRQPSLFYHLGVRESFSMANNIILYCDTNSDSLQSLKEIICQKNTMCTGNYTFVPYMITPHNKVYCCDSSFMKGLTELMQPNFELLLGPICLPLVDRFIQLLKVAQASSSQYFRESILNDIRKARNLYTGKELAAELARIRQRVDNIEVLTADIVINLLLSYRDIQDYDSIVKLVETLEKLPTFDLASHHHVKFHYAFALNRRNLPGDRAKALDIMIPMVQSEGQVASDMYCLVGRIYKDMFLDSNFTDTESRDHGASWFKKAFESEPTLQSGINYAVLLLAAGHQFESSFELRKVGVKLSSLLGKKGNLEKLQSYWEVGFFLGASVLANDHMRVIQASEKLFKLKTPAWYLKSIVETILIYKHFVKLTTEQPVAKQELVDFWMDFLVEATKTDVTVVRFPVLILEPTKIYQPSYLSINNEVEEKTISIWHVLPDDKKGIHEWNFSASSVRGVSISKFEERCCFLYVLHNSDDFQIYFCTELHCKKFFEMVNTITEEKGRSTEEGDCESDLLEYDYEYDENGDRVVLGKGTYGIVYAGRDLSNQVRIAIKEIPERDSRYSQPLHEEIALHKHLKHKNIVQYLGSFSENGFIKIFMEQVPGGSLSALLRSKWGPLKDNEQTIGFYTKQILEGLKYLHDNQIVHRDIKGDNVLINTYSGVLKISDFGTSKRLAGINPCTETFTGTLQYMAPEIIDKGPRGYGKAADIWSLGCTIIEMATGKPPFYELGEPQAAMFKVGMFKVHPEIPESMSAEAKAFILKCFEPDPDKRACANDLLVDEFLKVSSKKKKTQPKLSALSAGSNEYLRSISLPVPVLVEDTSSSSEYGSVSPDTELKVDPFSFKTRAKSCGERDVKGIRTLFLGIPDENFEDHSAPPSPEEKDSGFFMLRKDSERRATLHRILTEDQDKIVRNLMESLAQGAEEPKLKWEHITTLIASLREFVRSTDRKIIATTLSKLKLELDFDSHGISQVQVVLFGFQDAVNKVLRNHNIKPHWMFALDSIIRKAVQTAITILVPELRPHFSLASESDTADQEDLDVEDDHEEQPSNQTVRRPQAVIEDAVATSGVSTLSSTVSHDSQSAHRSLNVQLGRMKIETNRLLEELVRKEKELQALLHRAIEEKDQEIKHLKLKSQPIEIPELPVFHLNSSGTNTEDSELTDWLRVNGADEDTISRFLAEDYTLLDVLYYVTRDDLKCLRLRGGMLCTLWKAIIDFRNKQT
p70S6K, sequence (P23443 whole entry): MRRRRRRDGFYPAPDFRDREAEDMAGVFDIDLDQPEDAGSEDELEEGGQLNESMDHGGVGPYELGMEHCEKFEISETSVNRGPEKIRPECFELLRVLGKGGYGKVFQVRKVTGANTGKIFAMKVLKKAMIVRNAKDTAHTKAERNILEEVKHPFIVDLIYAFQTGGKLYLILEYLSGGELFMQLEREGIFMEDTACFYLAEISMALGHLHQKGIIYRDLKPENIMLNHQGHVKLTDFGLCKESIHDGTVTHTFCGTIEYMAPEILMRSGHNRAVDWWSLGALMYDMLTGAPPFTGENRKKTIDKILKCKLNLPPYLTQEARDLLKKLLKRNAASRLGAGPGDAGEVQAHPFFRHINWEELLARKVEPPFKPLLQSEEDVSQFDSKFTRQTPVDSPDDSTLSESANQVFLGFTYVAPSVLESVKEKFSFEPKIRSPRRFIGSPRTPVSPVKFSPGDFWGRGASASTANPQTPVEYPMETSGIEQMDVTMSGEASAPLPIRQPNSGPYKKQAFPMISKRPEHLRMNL
c-RAF, sequence (P04049 whole entry): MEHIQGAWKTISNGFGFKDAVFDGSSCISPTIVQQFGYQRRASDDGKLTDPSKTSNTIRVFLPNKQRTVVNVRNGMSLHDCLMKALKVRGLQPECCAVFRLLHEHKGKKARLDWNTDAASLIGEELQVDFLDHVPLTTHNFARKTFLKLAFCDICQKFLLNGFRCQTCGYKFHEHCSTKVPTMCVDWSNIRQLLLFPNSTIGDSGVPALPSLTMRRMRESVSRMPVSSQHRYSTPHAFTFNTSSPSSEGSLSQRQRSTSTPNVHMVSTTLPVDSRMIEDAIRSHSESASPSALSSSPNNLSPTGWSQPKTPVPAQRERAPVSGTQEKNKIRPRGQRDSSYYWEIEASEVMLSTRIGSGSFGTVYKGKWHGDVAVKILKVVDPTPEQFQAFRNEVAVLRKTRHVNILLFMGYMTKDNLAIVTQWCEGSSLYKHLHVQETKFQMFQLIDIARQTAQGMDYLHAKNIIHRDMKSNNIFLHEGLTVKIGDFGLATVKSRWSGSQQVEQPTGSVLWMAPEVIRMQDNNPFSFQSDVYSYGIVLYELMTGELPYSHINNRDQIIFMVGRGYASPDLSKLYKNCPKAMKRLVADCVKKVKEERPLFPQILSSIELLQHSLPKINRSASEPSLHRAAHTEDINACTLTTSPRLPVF
Rse, sequence (Q06418 41-890): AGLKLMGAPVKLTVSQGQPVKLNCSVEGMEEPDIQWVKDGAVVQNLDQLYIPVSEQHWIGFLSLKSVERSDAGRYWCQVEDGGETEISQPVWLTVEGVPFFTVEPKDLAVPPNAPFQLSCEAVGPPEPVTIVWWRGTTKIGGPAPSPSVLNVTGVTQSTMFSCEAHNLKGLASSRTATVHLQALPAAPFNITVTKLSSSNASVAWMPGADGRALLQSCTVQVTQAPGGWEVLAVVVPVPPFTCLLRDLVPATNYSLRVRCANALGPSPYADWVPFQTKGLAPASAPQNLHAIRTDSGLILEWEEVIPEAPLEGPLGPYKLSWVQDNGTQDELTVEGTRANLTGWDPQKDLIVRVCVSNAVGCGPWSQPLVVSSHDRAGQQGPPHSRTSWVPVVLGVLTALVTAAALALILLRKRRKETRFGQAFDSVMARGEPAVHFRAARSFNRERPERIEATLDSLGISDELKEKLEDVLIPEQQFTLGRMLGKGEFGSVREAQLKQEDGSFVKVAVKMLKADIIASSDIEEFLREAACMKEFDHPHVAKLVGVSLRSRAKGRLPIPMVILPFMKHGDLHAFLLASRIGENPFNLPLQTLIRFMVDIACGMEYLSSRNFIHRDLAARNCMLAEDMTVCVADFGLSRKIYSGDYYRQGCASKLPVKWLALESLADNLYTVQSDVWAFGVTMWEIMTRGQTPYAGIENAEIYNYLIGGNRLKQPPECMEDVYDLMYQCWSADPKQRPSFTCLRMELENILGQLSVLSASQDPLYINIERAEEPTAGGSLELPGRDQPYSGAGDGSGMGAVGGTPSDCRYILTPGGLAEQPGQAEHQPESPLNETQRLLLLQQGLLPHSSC
eEF-2K, sequence (O00418 whole entry): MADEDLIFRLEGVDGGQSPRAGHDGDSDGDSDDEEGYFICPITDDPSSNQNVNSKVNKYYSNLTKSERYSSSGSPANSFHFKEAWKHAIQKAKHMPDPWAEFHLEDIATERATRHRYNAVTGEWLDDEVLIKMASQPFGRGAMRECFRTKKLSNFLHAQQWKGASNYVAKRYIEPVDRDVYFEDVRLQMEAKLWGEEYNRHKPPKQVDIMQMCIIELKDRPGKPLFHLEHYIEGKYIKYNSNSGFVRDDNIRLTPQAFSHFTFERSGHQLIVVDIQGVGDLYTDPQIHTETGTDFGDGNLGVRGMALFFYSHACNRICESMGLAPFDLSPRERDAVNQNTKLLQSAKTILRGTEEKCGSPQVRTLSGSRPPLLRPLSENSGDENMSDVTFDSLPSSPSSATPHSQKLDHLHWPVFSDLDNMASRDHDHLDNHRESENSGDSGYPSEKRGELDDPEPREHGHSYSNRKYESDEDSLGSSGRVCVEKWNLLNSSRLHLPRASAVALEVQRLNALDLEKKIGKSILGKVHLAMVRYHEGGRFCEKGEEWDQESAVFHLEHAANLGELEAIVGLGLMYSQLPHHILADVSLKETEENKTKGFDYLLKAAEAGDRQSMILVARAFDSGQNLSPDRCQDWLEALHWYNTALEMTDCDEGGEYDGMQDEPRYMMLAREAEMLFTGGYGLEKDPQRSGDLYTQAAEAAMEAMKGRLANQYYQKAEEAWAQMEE
GSK3β, sequence (P49841 whole entry): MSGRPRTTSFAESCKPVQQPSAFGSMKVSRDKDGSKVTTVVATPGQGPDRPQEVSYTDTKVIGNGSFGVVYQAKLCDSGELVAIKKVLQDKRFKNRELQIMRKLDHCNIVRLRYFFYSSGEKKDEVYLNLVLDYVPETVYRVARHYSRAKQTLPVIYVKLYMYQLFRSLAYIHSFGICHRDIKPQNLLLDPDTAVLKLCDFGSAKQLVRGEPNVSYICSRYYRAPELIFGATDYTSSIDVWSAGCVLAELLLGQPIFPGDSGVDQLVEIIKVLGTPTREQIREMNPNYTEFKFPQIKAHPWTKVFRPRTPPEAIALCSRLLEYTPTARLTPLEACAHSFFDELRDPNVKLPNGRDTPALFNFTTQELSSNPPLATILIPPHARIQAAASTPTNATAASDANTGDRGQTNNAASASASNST

## Cc1ccc(-c2cc3ccccc3c(N)n2)cc1 [FX-9, 3-(p-Tolyl)isoquinolin-1-amine]
[1]
  Kinase activity (% control): 99 % control
[2]
  Kinase activity (% control): 95 % control
[3]
  Kinase activity (% control): 95 % control
[4]
  Kinase activity (% control): 89 % control
[5]
  IC50: 540 to 1940 nM
[6]
  viability at 5 µM: 10.4%
  viability at 10 µM: 13.6%
[7]
  Kinase activity (% control): 86 % control
[8]
  Kinase activity (% control): 101 % control
[9]
  Kinase activity (% control): 97 % control
[10]
  p-p38 level (western blot): reduced
[11]
  Kinase activity (% control): 90 % control
[12]
  Kinase activity (% control): 96 % control
[13]
  cellular morphology (light microscopy): Extensive cytoplasmic vacuolization, karyopyknosis, and karyolysis
[14]
  Kinase activity (% control): 85 % control
[15]
  Kinase activity (% control): 98 % control
[16]
  cleaved caspase 3 protein (western blot): increased amount of cleaved caspase 3
[17]
  Kinase activity (% control): 88 % control
[18]
  Kinase activity (% control): 101 % control
[19]
  Kinase activity (% control): 92 % control
[20]
  Kinase activity (% control): 111 % control
[21]
  Kinase activity (% control): 87 % control
[22]
  Kinase activity (% control): 90 % control
[23]
  cleaved caspase 3 protein (western blot): increased amount of cleaved caspase 3
[24]
  Kinase activity (% control): 94 % control
[25]
  Kinase activity (% control): 84 % control
[26]
  Kinase activity (% control): 93 % control
[27]
  Kinase activity (% control): 98 % control
[28]
  pERK level (western blot): dose dependent increase
[29]
  Kinase activity (% control): 92 % control
